Redox H2O2 prof = compounds producing H2O2 with reducing agent – biochemical, NIH compound library profiling, artefact control for MLSCN library redox annotation, primary screen | DTT-dependent redox cycling H2O2, phenol red/HRP absorbance; 100% = 100 µM peroxide control, 0% = buffer | AID 878, 2007 | activation, % at 10 µM | hit rate 0.03% among 200,000;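 active = activation of at least 50% relative to the plate's high and low controls in the primary single-dose screen; inactive = activation below 50%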;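 also: compound incubated with DTT at 0.8 mM final as the reducing agent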
ROMK mod = ROMK potassium channel modulators, primary screen, cell-based, thallium flux, MLSMR library; ATP-sensitive inward rectifier potassium channel 1 (Homo sapiens), P48048; Tet-inducible ROMK, thallium flux fluorescence; actives lie on both sides; B-score at 10 µM; hit rate 2% among 130,000;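 active = signal ratio slope over the read window, or its plate-corrected B-score, at least 3 SD from the plate mean, either direction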;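 also: B-score of the F/F0 ratio slope over 7 to 12 s after thallium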
Target sequence (P48048 whole entry, looked up): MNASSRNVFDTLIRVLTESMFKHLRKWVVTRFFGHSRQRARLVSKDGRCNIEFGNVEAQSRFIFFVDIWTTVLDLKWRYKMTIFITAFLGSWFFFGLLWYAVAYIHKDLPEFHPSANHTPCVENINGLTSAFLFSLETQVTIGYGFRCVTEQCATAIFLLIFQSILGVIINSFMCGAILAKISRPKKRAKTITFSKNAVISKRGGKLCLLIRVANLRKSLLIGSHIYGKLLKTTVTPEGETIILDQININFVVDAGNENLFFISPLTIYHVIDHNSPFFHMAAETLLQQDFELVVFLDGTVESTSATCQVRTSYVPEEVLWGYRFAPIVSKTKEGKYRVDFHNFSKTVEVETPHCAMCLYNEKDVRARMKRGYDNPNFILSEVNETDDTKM
Dynein transport = inhibitors of GR-EGFP nuclear translocation, primary screen, dynein cargo transport inhibitor project, imaging, high-content, 3617.4 mouse cells. AID 1381, 2008. test concentration mostly 20 µM; stimulated with dexamethasone, 1 µM; stronger effect = lower value. z-score, hits read low. hit rate 0.47% among 220,000;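 active = plate z-score of nuclear minus cytoplasmic receptor signal below a set negative limit, without overly bright fluorescence or cell loss, cut at about -3.5 in these data, passing the limit was not always enough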;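 also: z-score of nuclear minus cytoplasmic ring GR-EGFP intensity difference per well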
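Buffer or medium: tet-free, stripped-serum medium; reagent: dexamethasone at 1.0 µM final, 30 min; incubation: 48 h induction, 1 h compound, 30 min dex at 37 °C; measured by: formaldehyde fixation, Hoechst nuclear stain, 10x automated fluorescence imaging; read-out: nuclear-to-cytoplasmic GR-EGFP distribution per well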
KCC2 mod = KCC2 cotransporter modulators, thallium flux, primary screen, cell-based, HEK293 KCC2, FluoZin-2 fluorescence, MLSMR; AID 1456, 2008; hit rate 2.2% among 190,000; KCC2 cells, thallium flux FluoZin-2 fluorescence; B-score of Tl+ flux slope (higher = more flux/activation; lower = inhibition) at 10 µM; Solute carrier family 12 member 5 (Homo sapiens), Q9H2X9;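 active = thallium flux slope and its plate-corrected score both differing from the plate sample mean at a set confidence after two filtering rounds, in either direction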;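 also: slope of fluorescence scaled to starting intensity during 10 to 20 s after thallium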
Autophagy mod = autophagy modulators in MEF cells, primary screen, imaging, high-content, MEF GFP-LC3; hit rate 0.98% among 190,000; AID 463193, 2010; MEF GFP-LC3 puncta imaging; test concentration mostly 10 µM; calls only at 10 µM (by protocol);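 active = percentage of spot-positive cells more than 3 SD above its plate mean, without a fluorescence outlier flag or 80% toxicity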;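 also: spot-positive cell cutoff set from DMSO-treated cells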
The depositor's hits bear a star; i = inactive; · = no result shown; + = active, no number. Sampled rows, rich in hits. Any-hit rate of the full collection: about 4.1%.

SMILES	Redox H2O2 prof	ROMK mod	Dynein transport	KCC2 mod	Autophagy mod
N#C/C(=C/c1ccc(Br)o1)C(N)=O	0.9	0.32	-0.316	-0.0184	i
O=c1c2ccccc2[nH]c(=S)n1CCN1CCN(Cc2ccccc2)CC1	1.3	-0.0356	-0.997	15.2*	i
O=C(COC(=O)Cn1cnc2ccccc2c1=O)Nc1cc(Cl)ccc1[N+](=O)[O-]	-0.4	·	-0.6	-2.08	i
COc1ccc(Nc2ccc3c(c2)=NC2(CCCCC2)[N+]=3[O-])cc1	3.6	-0.417	-2.89	-0.912	+
O=[N+]([O-])c1cccc(/C=N/Nc2ccccn2)c1	-1.2	1.11	1.87	-2.01	i
COc1ccc(O[C@H]2C=C[C@@H](c3ccccc3)O[C@@H]2CO/N=C(\C)CCN2CCCCc3nc(C)c(C)cc32)cc1	3.1	-1.09	-0.589	0.599	+
NCCc1nnc(SCC(=O)c2ccc(Cl)cc2)o1	·	·	-0.42	0.233	·
CCCN1C(=O)/C(=C/c2ccc(N3CCCC3)c(C)c2)NC1=S	-6.6	·	1.82	i	+
CCCN(Cc1ccccc1)C(=S)NC(=O)c1ccccc1[N+](=O)[O-]	0.0	4.47*	0.157	69.5*	i
Cc1cc(NC(=O)c2noc3c2CCCC3)no1	-2.8	·	0.707	0.0801	+
CCCCOc1ccc(-c2cc(C(F)(F)F)c(C#N)c(SCC(=O)O)n2)cc1	-1.0	-2.1	-1.03	-3.24	+
CC(C)NC(=O)Cn1cc(C(=O)C2CC2)c2ccccc21	0.5	0.157	-0.572	0.34	i
CC(=O)c1sc2nc(CSc3nnnn3-c3ccccc3)[nH]c(=O)c2c1C	-0.4	-0.0815	0.0404	0.0102	i
Cc1ccc(S(=O)(=O)Nc2ccccc2-c2ccccc2)cc1	1.6	·	-0.255	0.13	+
COC1CCN(Cc2cn(Cc3ccccc3)nc2-c2cc3ccccc3o2)CC1	0.4	-2.54	0.746	-1.22	+
CC1(C)C(=O)CC[C@]2(C)C3C(=O)C=C4[C@H]5C[C@@](C)(C(=O)O)CC[C@]5(C)CC[C@]4(C)[C@]3(C)CC[C@@H]12 (stereo partly specified)	·	·	-0.165	-0.503	·
COc1ccc(CNC(=S)N/N=C(\C)c2ccc(OC)cc2)cc1	·	·	1.29	1.98	·
CCOc1ccc(C(=O)NC(=S)NC2CCCC2)cc1[N+](=O)[O-]	-0.7	·	-0.293	1.56	i
CC(=O)Nc1ccc(NC(=O)CSc2ccc(-c3ccco3)nn2)cc1	1.2	-0.222	-0.405	-1.64	i
Cc1ccnc(NC(c2cccnc2)c2ccc3cccnc3c2O)c1 (stereo unspecified)	-1.0	-0.948	-0.131	1.2	i
N/C(=N\OC(=O)CN1C(=O)c2ccccc2C1=O)c1ccc(Br)cc1	0.2	0.264	-0.294	0.928	i
O=C(Nc1ccc2c(c1)OCCO2)c1cc(-c2ccccn2)nc2ccc(Br)cc12	-0.2	-0.0943	-0.303	0.296	+
COCC(C)NC(=O)CCS(=O)(=O)c1nc(-c2ccc(OC)cc2)cc(C(F)(F)F)n1 (stereo unspecified)	-0.8	-1.6	-3.16	0.388	i
CCOc1ccc(N=C2NC(=O)S/C2=C\c2ccc(N(C)C)cc2)cc1	-1.0	·	-0.458	·	+
Cc1nn2c(NC(C)C)c3c(nc2c1-c1ccccc1)CCC3	·	·	0.414	-1.56	·
SMILES	Redox H2O2 prof	ROMK mod	Dynein transport	KCC2 mod	Autophagy mod
Cc1sc2ncn(CC(=O)OC(C)C(=O)NC(C)(C)C)c(=O)c2c1C (stereo unspecified)	0.1	-0.653	1.45	0.223	i
CNC(=S)N/N=C(\C)c1ccc(C)c(C)c1	-0.1	·	-0.833	5.14*	i
Cc1ccc(Nc2c(-c3ccc(N4CCOCC4)cc3)nc3ncccn23)cc1	-0.5	-1.08	0.818	0.244	+
CCOc1ccccc1NC(=O)CN(c1ccc(OC)cc1)S(=O)(=O)c1c(C)noc1C	-0.1	·	0.483	·	+
Cc1ccc(S(=O)(=O)Nc2ccnc3ccccc23)cc1	0.3	-1.85	-0.126	·	i
NS(=O)(=O)c1ccc(NC(=O)COC(=O)COc2ccc(Cl)cc2)cc1	0.1	0.657	1.69	1.55	i
C/C(=N\NC(=S)NCCc1ccccc1)c1cccs1	-0.5	-0.591	1.34	8.58*	i

High-throughput results (PubChem BioAssay)
